Experimental data published in ChEMBL document CHEMBL4371014, “Novel Allosteric Ligands of γ-Aminobutyric Acid Transporter 1 (GAT1) by MS Based Screening of Pseudostatic Hydrazone Libraries” (J Med Chem, 2018).

Tests used:
[1] = molecular target: T1, GABA transporter 4 (Mus musculus, UniProt P31650); assay: Inhibition of mouse GAT4 expressed in HEK293 cells assessed as reduction in [3H]GABA uptake preincubated for 25 mins followed by [3H]GABA addition and measured after 4 mins by liquid scintillation counting method; assay type: cell-based
T1 sequence (P31650 whole entry): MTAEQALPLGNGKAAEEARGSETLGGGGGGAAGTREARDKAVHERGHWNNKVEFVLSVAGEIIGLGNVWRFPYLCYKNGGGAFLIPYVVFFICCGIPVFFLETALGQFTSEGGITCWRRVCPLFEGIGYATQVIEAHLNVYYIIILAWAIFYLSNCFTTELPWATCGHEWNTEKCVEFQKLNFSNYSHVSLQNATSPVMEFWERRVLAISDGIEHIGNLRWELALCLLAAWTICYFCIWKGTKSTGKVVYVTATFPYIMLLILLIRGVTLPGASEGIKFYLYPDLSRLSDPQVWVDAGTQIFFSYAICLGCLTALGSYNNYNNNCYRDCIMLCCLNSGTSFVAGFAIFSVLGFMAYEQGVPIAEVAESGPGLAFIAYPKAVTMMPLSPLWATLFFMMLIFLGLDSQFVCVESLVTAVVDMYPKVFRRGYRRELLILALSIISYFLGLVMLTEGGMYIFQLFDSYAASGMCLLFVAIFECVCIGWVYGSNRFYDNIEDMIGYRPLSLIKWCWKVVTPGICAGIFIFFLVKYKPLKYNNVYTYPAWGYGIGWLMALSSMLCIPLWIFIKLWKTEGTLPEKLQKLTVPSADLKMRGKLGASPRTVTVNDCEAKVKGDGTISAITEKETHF

[2] = molecular target: T2, Sodium- and chloride-dependent GABA transporter 1 (Homo sapiens, UniProt P30531); assay: Inhibition of NO711 binding to human GAT1 expressed in COS cell membranes preincubated for 25 mins by LC-ESI-MS/MS analysis
[3] = molecular target: T2, Sodium- and chloride-dependent GABA transporter 1; assay: Inhibition of NO711 binding to human GAT1 expressed in COS cell membranes by LC-ESI-MS/MS analysis
[4] = molecular target: T3, Sodium- and chloride-dependent GABA transporter 1 (Mus musculus, UniProt P31648); assay: Inhibition of mouse GAT1 expressed in HEK293 cells assessed as reduction in [3H]GABA uptake preincubated for 25 mins followed by [3H]GABA addition and measured after 4 mins by liquid scintillation counting method; assay type: cell-based
[5] = molecular target: T3, Sodium- and chloride-dependent GABA transporter 1; assay: Inhibition of NO711 binding to mouse GAT1 expressed in HEK293 cell membranes assessed as residual binding preincubated for 4 hrs followed by NO711 addition and measured after 40 mins by LC-ESI-MS/MS analysis
Outline: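 Pseudostatic hydrazone libraries were generated with mouse GAT1 present. Each held eight aldehydes (1.0 µM each) plus hydrazine (200 µM), incubated 4 h. NO711 marker was added directly for a further 40 min. Bound marker was released and quantified by LC-ESI-MS/MS as % remaining specific binding, four replicates (means±SD).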

T2 sequence (P30531 whole entry): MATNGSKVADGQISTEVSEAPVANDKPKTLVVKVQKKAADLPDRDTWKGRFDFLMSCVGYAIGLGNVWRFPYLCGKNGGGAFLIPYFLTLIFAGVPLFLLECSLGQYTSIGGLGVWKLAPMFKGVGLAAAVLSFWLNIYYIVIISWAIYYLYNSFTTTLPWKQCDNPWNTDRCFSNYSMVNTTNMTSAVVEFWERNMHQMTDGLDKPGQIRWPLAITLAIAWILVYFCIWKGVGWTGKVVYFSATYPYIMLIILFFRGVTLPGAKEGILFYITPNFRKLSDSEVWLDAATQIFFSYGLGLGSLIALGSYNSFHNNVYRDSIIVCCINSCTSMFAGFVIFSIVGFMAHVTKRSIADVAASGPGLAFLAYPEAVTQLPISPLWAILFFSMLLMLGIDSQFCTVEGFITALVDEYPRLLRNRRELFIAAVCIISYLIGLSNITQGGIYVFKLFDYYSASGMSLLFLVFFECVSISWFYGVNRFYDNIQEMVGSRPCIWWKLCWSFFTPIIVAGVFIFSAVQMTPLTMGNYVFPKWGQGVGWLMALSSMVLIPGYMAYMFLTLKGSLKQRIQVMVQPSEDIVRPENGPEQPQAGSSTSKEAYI

IC50 [1] [µM] | IC50 [2] [µM] | IC50 [3] [µM] | IC50 [4] [µM] | Ki [5] [µM] | SMILES
15.1 | 30.9 to 135 | 26.9 to 170 | 35.5 | 0.479 | O=C(O)[C@H]1CNC[C@@H](CCN/N=C/c2ccc(-c3ccc(Cl)cc3Cl)o2)C1 (racemic)
41.7 | 30.9 to 135 | 26.9 to 170 | 44.7 | 0.617 | O=C(O)[C@H]1CNC[C@@H](CCN/N=C/c2ccc(-c3ccc(C(F)(F)F)cc3Cl)o2)C1 (racemic)
 |  |  |  | 0.646 | O=C(O)[C@H]1CNC[C@@H](CN/N=C/c2ccc(-c3ccc(Cl)cc3Cl)o2)C1 (racemic)
 |  |  |  | 0.708 | O=C(O)[C@H]1CNC[C@@H](CN/N=C/c2ccc(-c3cccc(C(F)(F)F)c3)o2)C1 (racemic)
 |  |  |  | 0.0275 | Cc1ccsc1C(=CCCN1CCC[C@@H](C(=O)O)C1)c1sccc1C [TIAGABINE]
 |  |  |  | 0.955 | O=C(O)[C@H]1CNC[C@@H](CN/N=C/c2cccc(Oc3ccccc3)c2)C1 (racemic)
 |  |  |  | 0.933 | O=C(O)[C@H]1CNC[C@@H](CN/N=C/c2cnc(-c3ccc4ccccc4c3)nc2)C1 (racemic)
 |  |  |  | 1.86 | O=C(O)[C@H]1CNC[C@@H](CN/N=C/c2ccc(-c3cccc(Cl)c3)o2)C1 (racemic)
75.9 | 42.7 | 26.9 to 170 | 22.9 | 0.214 | O=C(O)[C@H]1CNC[C@@H](CN/N=C/c2ccc(-c3cccc4ccccc34)o2)C1 (racemic)
 |  |  |  | 2.29 | O=C(O)[C@H]1CNC[C@@H](CN/N=C/c2ccc(-c3ccccc3C(F)(F)F)o2)C1 (racemic)

The remaining lines, values behind:

SMILES | IC50 [1] [µM] | IC50 [2] [µM] | IC50 [3] [µM] | IC50 [4] [µM] | Ki [5] [µM]
O=C(O)[C@H]1CNC[C@@H](CN/N=C/c2ccc(-c3ccc(F)c(C(F)(F)F)c3)o2)C1 (racemic) |  |  |  |  | 1.26
O=C(O)[C@H]1CNC[C@@H](CN/N=C/c2ccc(-c3ccc(C(F)(F)F)cc3Cl)o2)C1 (racemic) |  | 30.9 to 135 | 26.9 to 170 | 41.7 | 0.447
O=C(O)[C@H]1CNC[C@@H](CN/N=C/c2ccc(-c3ccccc3Cl)o2)C1 (racemic) |  |  |  |  | 1.23
O=C(O)[C@H]1CNC[C@@H](CN/N=C/c2ccc(-c3ccccc3Br)o2)C1 (racemic) |  |  |  |  | 1.45
O=C(O)[C@H]1CNC[C@@H](CN/N=C/c2ccc(-c3cc(C(F)(F)F)cc(C(F)(F)F)c3)o2)C1 (racemic) |  | 135 | 26.9 to 170 |  | 0.245
O=C(O)[C@H]1CNC[C@@H](CN/N=C/c2ccc(-c3ccc(Cl)cc3[N+](=O)[O-])o2)C1 (racemic) |  |  |  |  | 1.48
O=C(O)[C@H]1CNC[C@@H](CN/N=C/c2ccc(-c3cc(C(F)(F)F)ccc3Cl)o2)C1 (racemic) |  | 30.9 to 135 | 26.9 to 170 | 81.3 | 0.468
